Screening results from PubChem.
The list is not random: actives were taken first. Their share in the collection is about 3.8%.
V-ATPase pHluor: regulators of yeast V-ATPase proton transport; hit rate 0.37% among 350,000; AID 504577; S. cerevisiae, pHLuorin cytosolic pH fluorescence; response, % at 10 µM; in the data active = response mostly above about 7.3%, no sharp cut-off; inactive = mostly below about 5.4%; note: actives read high
rCAG binder: r(CAG) repeat RNA binding; TO-PRO-1 dye displacement fluorescence; inhibition, % at 3 µM; hit rate 1.3% among 370,000; AID 651821;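 active = inhibition above the plate cutoff, the mean of all test compounds on that plate plus 3 SD, cut at about 35% in these data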;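 note: 0% = DMSO alone and 100% = 100 µM mitoxantrone as full dye displacement; higher means more dye released from RNA so lower well fluorescence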
MPTP inh: inhibitors of mitochondrial permeability transition pore | isolated mouse mitochondria, Ca2+ swelling absorbance, 30 min | inhibition, % at 10 µM | hit rate 1.4% among 360,000 | AID 602449;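 active = inhibition of 50% or more, scaled per plate between neutral and stimulator controls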;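 note: 0% = DMSO wells given calcium and 100% = 1 mM EGTA wells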
Granule exo inh: lytic granule exocytosis inhibition; TALL-104 LAMP-1 surface exposure, flow cytometry; cells stimulated with thapsigargin and PMA; hit rate 0.66% among 360,000; inhibition, % at 10 µM;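 active = inhibition above about 55%, limit read from the data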
Beta2AR agonist: agonists of human beta-2 adrenergic receptor inducing internalization | P07550 | Am2.2-beta2AR cells, FAP receptor internalization, flow cytometry | response, % (concentration not given with the values) | hit rate 0.43% among 340,000 | AID 504454;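 active = response above a set limit, near 3 SD of response in nonfluorescent compounds, cut at about 42% in these data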
Target sequence (P07550 whole entry, looked up): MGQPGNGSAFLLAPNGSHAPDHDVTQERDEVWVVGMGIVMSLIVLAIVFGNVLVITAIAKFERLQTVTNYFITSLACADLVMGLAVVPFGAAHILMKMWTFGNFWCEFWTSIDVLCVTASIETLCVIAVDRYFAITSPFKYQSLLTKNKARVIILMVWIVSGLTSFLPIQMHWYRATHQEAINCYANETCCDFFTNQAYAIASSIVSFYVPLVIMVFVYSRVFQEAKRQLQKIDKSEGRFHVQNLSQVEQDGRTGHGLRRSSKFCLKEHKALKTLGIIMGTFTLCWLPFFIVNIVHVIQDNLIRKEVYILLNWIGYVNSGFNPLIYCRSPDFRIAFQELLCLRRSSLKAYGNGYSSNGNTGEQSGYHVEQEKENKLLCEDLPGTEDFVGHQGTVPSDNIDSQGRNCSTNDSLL
T cell HTS: modulates CD8 T cell binding to vesicles. 2C CD8+ T cell-vesicle binding, flow cytometry; hits give low values. response (vesicle binding), % at 7 µM. hit rate 0.068% among 330,000. AID 2052;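 active = response, share of CD8 T cells binding vesicles, and their 90th percentile fluorescence all below set limits, cut at about 80% in these data, passing the limit was not always enough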;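 note: values below 100% mean blocked vesicle binding to the CD8+ T cells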
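Assay system – 2C mouse CD8+ T cells · Also added – QL9-loaded Drosophila micro-vesicles · Timing – Cell–vesicle co-incubation 1.5 h at 37 °C, staining 20 min on ice · Signal – flow cytometry of vesicle-bound cells · Measure – percent CD8+ FL2 mean versus row control · Controls – Peptide-free naked vesicles (low) and QL9 vesicles with 0.7% DMSO vehicle (high)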
MPTP counter: Rhodamine 123 counter-screen of mitochondrial pore hits | hit rate 78% among 5,000 | inhibition, % at 10 µM | isolated mitochondria, membrane potential, Rhodamine 123 fluorescence | shares compounds with MPTP inh; in the data active = inhibition above about 22%;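 note: 0% = DMSO vehicle and 100% = positive control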
MPTP abs DR: dose response confirmation of mitochondrial permeability transition pore inhibitors | shares compounds with MPTP inh | isolated mitochondria swelling, absorbance | IC50, µM | hit rate 58% among 780; in the data active = IC50 below about 20 µM
MPTP counter DR: MPTP inhibitor counter-screen activity, dose response; shares compounds with MPTP inh; isolated mitochondria counterscreen, fluorescence read-out; IC50, µM; hit rate 49% among 780; in the data active = IC50 below about 80 µM
The depositor's hits bear a star; i = inactive; x = no result shown.

SMILES	V-ATPase pHluor	rCAG binder	MPTP inh	Granule exo inh	Beta2AR agonist	T cell HTS	MPTP counter	others
O=C(NNC(=O)c1ccncc1)Nc1ccc(Br)cc1	1	3	87*	1	-2	x	102*
CCOC(=O)C1=C(CNCc2ccc(F)cc2)NC(=O)NC1c1cccc([N+](=O)[O-])c1 (configuration not stated)	-3	-3	1	-3	-7	593	x
Cc1ccc(NC(=O)[C@@H]2CC(=O)O[C@@H]2c2ccccc2)c(C)c1	x	0	x	x	x	x	x
CC1=CC(=O)C(C(C)C)=C/C1=N/OS(=O)(=O)c1ccccc1	5	-5	96*	10	30	104	92*
CSc1nc(N)nc(SCC(=O)C(C)(C)C)c1C#N	6	6	4	-15	1	402	x
CCOC(=O)Cn1cc(CN2CCS(=O)(=O)N(Cc3ccccc3)C(C(=O)OC)C2)nn1 (configuration not stated)	x	1	x	x	x	x	x
Cc1nc(OCc2ccccc2)c2ccccc2n1	-2	-3	72*	0	2	332	15	MPTP abs DR=12*;MPTP counter DR=27*
N#CC1=C(N)NC(SCC(=O)Nc2ccc(Br)cc2)=C(C#N)C12CCCCC2	0	15	89*	-4	3	483	89*
Cc1nnc(N/N=C/c2cc([N+](=O)[O-])c(N3CCC(C)CC3)cc2N2CCC(C)CC2)n1N	2	5	83*	1	-3	387	66*
O=C(NNc1ccnc2cc(Cl)ccc12)C1CCCCC1	0	3	99*	0	-1	215	90*
CCc1ccccc1NC(=O)C1C(c2ccccc2)C1(Cl)Cl (configuration not stated)	1	-2	51*	3	2	437	76*
C=CC(=O)NC1CCCCN(C)C1=O (configuration not stated)	x	21	x	x	x	x	x
CCOC(=O)[C@@]12CN(C(=O)OC(C)(C)C)CC=C1N(Cc1ccc(OC)cc1)C(=O)[C@H]2CC(=O)NCCCOC	x	0	x	x	x	x	x
O=[N+]([O-])c1ccc(-c2cnc(SC(c3ccccc3)c3ccccc3)[nH]2)cc1	-2	17	90*	4	-5	224	76*
Cc1ccc([C@@H]2CC(=O)[C@@H]3CN(S(=O)(=O)c4ccccc4C)[C@H](c4ccc(Cl)cc4)C[C@@H]3N2S(=O)(=O)c2ccc(C)cc2)cc1	-1	13	58*	-2	x	x	77*
CCOc1cc(CNCCCN2CCOCC2)cc(Br)c1OCc1ccccc1Cl	1	-7	100*	37	30	261	-4
O=C(Cc1c[nH]c2ccccc12)Nc1ccc(Nc2cccnc2)c(-c2ccc(Cl)c(Cl)c2)c1	x	15	x	x	x	x	x
CCN(CC)C(=O)CC[C@H]1CC[C@]2(CCCN(CC3CC3)C2)O1	x	3	x	x	x	x	x
C=CCNCCCOc1ccc(C)cc1Br	-1	-1	81*	0	11	101	2	MPTP abs DR=15*;MPTP counter DR=>80
Cc1ccc(C(=O)Nc2cccc(-c3nc4ncccc4o3)c2)cc1	2	2	2	-2	-3	274	x
O=C(COCc1ccccc1)N1CC[C@H]2[C@H](CCCN2Cc2ccc(F)cc2)C1	x	-2	x	x	x	x	x
COC(=O)C1=C(C)N(Cc2ccccc2)C(=NCc2cccc(C(F)(F)F)c2)N[C@H]1c1cccc(F)c1	0	8	80*	-6	37	x	-5
Oc1ccc(Br)cc1/C=N/n1cnc2ccccc21	-2	16	74*	-2	10	381	67*
CC(C)(C)OC(=O)n1ccc2ccc(-c3ccc4cc[nH]c4c3)cc21	x	13	x	x	x	x	x
COc1ccc([C@H]2OC(=O)C[C@H]2C(=O)N2CCN(c3ccccc3Cl)CC2)cc1OC	x	0	x	x	x	x	x
SMILES	V-ATPase pHluor	rCAG binder	MPTP inh	Granule exo inh	Beta2AR agonist	T cell HTS	MPTP counter	others
Nc1ccc(C(=O)OCC(=O)N2c3ccccc3Sc3ccccc32)cc1[N+](=O)[O-]	0	5	2	-2	-3	663	x
O=c1c2ccccc2n(Cc2ccccc2)n1[C@@H](Cc1ccccc1)Cn1cc(C2CCCC2)nn1	x	7	x	x	x	x	x
COC(=O)[C@]12C[C@H](CC(=O)N3CCSCC3)C(=O)N(Cc3ccc4c(c3)OCO4)C1=C[C@H](COCc1ccccc1)O[C@@H]2C	x	4	x	x	x	x	x
CC1=[N+](C)c2c(ccc3cccnc23)C1(C)C	1	-5	95*	-4	-5	x	82*
Cc1nn(C(C)(C)C)c(C)c1/C=N/OC(=O)Nc1ccc(Cl)c(Cl)c1	-1	2	73*	-4	-4	243	76*
COc1ccc(NS(=O)(=O)c2ccc(C(=O)N3CCCCCC3)cc2)cc1	0	1	54*	9	2	94	57*
Cc1ccc2c(c1)/C(=C/c1ccccc1F)C(=O)N2	-2	2	0	23	3	34	x
COC(=O)[C@]12C[C@H](CC(=O)NCc3cccs3)C(=O)N(Cc3ccco3)C1=C[C@H](C(C)C)O[C@@H]2C1CC1	x	1	x	x	x	x	x
O=C1CCC2(CCC(c3ccccc3)CC2)N1CCO (configuration not stated)	x	0	x	x	x	x	x
Cc1ccc(S(=O)(=O)N2[C@@H](c3ccc(Br)cc3)C(C(=O)O)=CC[C@H]2c2cccc(Cl)c2)cc1	-1	14	1	-1	4	116	x
Cc1ccc(Cl)cc1NC(=O)OCCN(C)C(=O)Nc1cc(Cl)ccc1C	x	2	x	x	x	x	x
CCN1/C(=C/c2ccc3cc(C)ccc3[n+]2CC)Sc2ccccc21	4	-143	105*	45	x	i	96*
Fc1ccc(NC(=S)Nc2ccccc2OC(F)F)cc1Cl	0	4	100*	-5	10	274	76*
CN1CCN(CC#CCn2c3ccccc3c3ccccc32)CC1	8	-5	86*	2	13	200	-17	MPTP abs DR=i;MPTP counter DR=>80
C/C(=N\NC(=O)c1ccccc1O)c1cccc(NC(=O)c2ccccc2)c1	-3	8	1	10	2	342	x
O=C(CCCCN1CCCCC1)c1ccccc1	5	-4	1	8	0	324	x
NC(=O)c1ccccc1O	5	1	0	-2	-12	481	x
CC1CCN(CCCCOc2ccc(C(C)(C)C)cc2)CC1	0	-4	54*	15	8	667	7	MPTP abs DR=6.8*;MPTP counter DR=13*
CCCCOc1ccc(C(=O)NC2CCCCN(Cc3cccc(C(F)(F)F)c3)C2=O)cc1 (configuration not stated)	x	3	x	x	x	x	x
O=C(Nc1ccc(Cl)cc1)N1CCN(c2ccccc2)CC1	3	-3	66*	3	9	196	75*
